For three compounds, Kd and tissue uptake results are on record in PMC6408977 (Journal of controlled release : official journal of the …, 2019).

For one series, the target named is albumin. As to conditions: read-out: Albumin dissociation constant; cited from earlier work.
Series [1] deals with human serum albumin (Homo sapiens) (UniProt P02768). As to conditions: cited from earlier work.
Series [2] is described as follows: Tissue biodistribution measurements. Also noted: species or system Balb/c mice. As to conditions: mouse, in vivo, iv. A digest of the protocol:
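Female Balb/c mice, 8–12 weeks old, from an in-house colony (n = 3). Tissue radioactivity was measured at 1 h and 4 h post-injection, alongside whole-body SPECT/CT imaging at the same times.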

Non-standard residues stand in square brackets, D forms with d. Residues, ends and D or L forms follow the SMILES beside them. Tyr(3-I) = N[C@@H](Cc1ccc(O)c(I)c1)C(=O)O

For the compound `CC1(C)S[C@@H]2[C@H](NC(=O)Cc3ccccc3)C(=O)N2[C@H]1C(=O)O` [penicillin G], at albumin, the Kd was 833 µM.
For the compound insulin detemir (from UniProt P01308), the Kd in series [1] was 4.16 µM.
A word on the tissue uptake: it is the share of the injected amount in each gram of the tissue. A higher tissue uptake goes with strong accumulation. In series [2], `CC(C)C[C@H](NC(=O)CNC(=O)[C@H](C)NC(=O)[C@H](Cc1ccc(O)c(I)c1)NC(=O)CN)C(=O)N[C@@H](C)C(=O)NCC(=O)N[C@@H](CC(C)C)C(=O)N[C@@H](CC(C)C)C(=O)NCC(=O)N[C@@H](CC(C)C)C(=O)N[C@@H](CCC(=O)O)C(=O)NCC(=O)N[C@@H](CC(C)C)C(=O)N[C@@H](CC(C)C)C(=O)NCC(=O)N[C@@H](CC(C)C)C(=O)N1CCC[C@H]1C(=O)N[C@@H](CC(C)C)C(=O)NCC(=O)N[C@@H](CC(C)C)C(=O)N[C@@H](CC(C)C)C(=O)N[C@@H](CCC(=O)O)C(=O)NCC(=O)N[C@@H](CC(C)C)C(=O)N[C@@H](Cc1c[nH]c2ccccc12)C(=O)N[C@@H](CC(C)C)C(=O)NCC(=O)N[C@@H](CC(C)C)C(=O)N[C@@H](CCC(=O)O)C(=O)N[C@@H](CC(C)C)C(=O)N[C@@H](CCC(=O)O)C(=O)NCC(=O)N[C@@H](CC(N)=O)C(=O)O` [^125I-ATRAM] (H-G[Tyr(3-I)]AGLAGLLGLEGLLGLPLGLLEGLWLGLELEGN-OH; N-terminus and C-terminus assumed) gave a tissue uptake at 1 h of 18 %ID/g and a tissue uptake at 4 h of 10 %ID/g.
